Measured values published in ChEMBL document CHEMBL1138091, “Privileged structure based ligands for melanocortin-4 receptors--aliphatic piperazine derivatives” (Bioorg Med Chem Lett, 2006).

Molecular target: Melanocortin receptor 4 (Homo sapiens, UniProt P32245)
Assay: Inhibition of [125I]NDP-alpha-MSH binding to human MC4R transfected in HEK293 cells
Assay type: cell-based
Procedure, shortened: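 Competition binding against ¹²⁵I-NDP-α-MSH on HEK293 cells stably expressing human MC4 receptor; affinity taken from inhibition of radioligand binding. Each value is the mean of at least two determinations, with the binding assay's average error given as 15%.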

Sequence of Melanocortin receptor 4 (P32245 whole entry): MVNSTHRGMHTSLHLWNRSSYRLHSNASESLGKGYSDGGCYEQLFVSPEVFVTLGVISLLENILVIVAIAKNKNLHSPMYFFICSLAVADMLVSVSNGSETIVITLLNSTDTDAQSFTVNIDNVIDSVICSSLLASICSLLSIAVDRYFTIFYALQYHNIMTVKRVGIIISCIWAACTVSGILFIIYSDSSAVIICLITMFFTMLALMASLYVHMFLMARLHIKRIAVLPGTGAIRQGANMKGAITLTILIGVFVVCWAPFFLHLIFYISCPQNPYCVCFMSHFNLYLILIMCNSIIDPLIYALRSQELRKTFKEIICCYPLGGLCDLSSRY

CCN(CC)CC(C)N1CCN(C(=O)[C@@H](Cc2ccc(Cl)cc2)NC(=O)[C@H]2Cc3ccccc3CN2)CC1 (some centres not stated)
Ki: 3.43 µM

CCN(CC(C1CCCCC1)N1CCN(C(=O)[C@@H](Cc2ccc(Cl)cc2)NC(=O)CC2Cc3ccccc3N2)CC1)C(C)=O (stereo in doubt; 35a)
Ki: 0.002 µM

CCN(CC)CC(C1CCCCCC1)N1CCN(C(=O)[C@@H](Cc2ccc(Cl)cc2)NC(=O)[C@H]2Cc3ccccc3CN2)CC1 (some centres not stated)
Ki: 0.013 µM

CC(C)CC(C1CCCCC1)N1CCN(C(=O)[C@@H](Cc2ccc(Cl)cc2)NC(=O)CC2Cc3ccccc3N2)CC1 (some centres not stated)
Ki: 0.054 µM

CS(=O)(=O)NCC(C1CCCCC1)N1CCN(C(=O)[C@@H](Cc2ccc(Cl)cc2)NC(=O)CC2Cc3ccccc3N2)CC1 (some centres not stated)
Ki: 0.026 µM

CCN(CC)CC(C1CCCCC1)N1CCN(C(=O)[C@@H](Cc2ccc(Cl)cc2)NC(=O)CC2Cc3ccccc3N2)CC1 (stereo in doubt; 28)
Ki: 0.003 µM

O=C(CC1Cc2ccccc2N1)N[C@H](Cc1ccc(Cl)cc1)C(=O)N1CCN(C(CC2CCCCC2)CC2CCCCC2)CC1 (some centres not stated)
Ki: 0.326 µM

CCN(CC(C1CCCCC1)N1CCN(C(=O)[C@@H](Cc2ccc(Cl)cc2)NC(=O)CC2Cc3ccccc3N2)CC1)S(C)(=O)=O (stereo in doubt; 34)
Ki: 0.003 µM

CCN(CC(C1CCCCC1)N1CCN(C(=O)[C@@H](Cc2ccc(Cl)cc2)NC(=O)n2cc3ccccc3c2)CC1)S(C)(=O)=O (some centres not stated)
Ki: 0.007 µM

CCN(CC)CC(CC1CCCCC1)N1CCN(C(=O)[C@@H](Cc2ccc(Cl)cc2)NC(=O)[C@H]2Cc3ccccc3CN2)CC1 (some centres not stated)
Ki: 0.013 µM

O=C(CC1Cc2ccccc2N1)N[C@H](Cc1ccc(Cl)cc1)C(=O)N1CCN(C(CN2C(=O)CCC2=O)C2CCCCC2)CC1 (stereo in doubt; 36)
Ki: 0.01 µM

O=C(CC1Cc2ccccc2N1)N[C@H](Cc1ccc(Cl)cc1)C(=O)N1CCN(C(C2CCCCC2)C2CCCCC2)CC1 (some centres not stated)
Ki: 0.035 µM

CCN(CC)CC(c1ccccc1F)N1CCN(C(=O)[C@@H](Cc2ccc(Cl)cc2)NC(=O)[C@H]2Cc3ccccc3CN2)CC1 (some centres not stated)
Ki: 0.02 µM

CCN(CC)C(=O)C(C1CCCCC1)N1CCN(C(=O)[C@@H](Cc2ccc(Cl)cc2)NC(=O)CC2Cc3ccccc3N2)CC1 (some centres not stated)
Ki: 0.148 µM

CCN(CC)CC1(N2CCN(C(=O)[C@@H](Cc3ccc(Cl)cc3)NC(=O)[C@H]3Cc4ccccc4CN3)CC2)CCCC1
Ki: 0.07 µM

CCN(CC)CC(C1CCCCC1)N1CCN(C(=O)[C@@H](Cc2ccc(Cl)cc2)NC(=O)CC2Cc3ccccc3N2)CC1 (stereo in doubt; 28b)
Ki: 0.005 µM

O=C(CC1Cc2ccccc2N1)N[C@H](Cc1ccc(Cl)cc1)C(=O)N1CCN(C(CN2C(=O)CCC2=O)C2CCCCC2)CC1 (stereo in doubt; 36b)
Ki: 0.018 µM

O=C(CC1Cc2ccccc2N1)N[C@H](Cc1ccc(Cl)cc1)C(=O)N1CCN(C(CC2CCCCC2)CN2CCOCC2)CC1 (some centres not stated)
Ki: 0.01 µM

CCN(CC)CC(C1CCCCC1)N1CCN(C(=O)[C@@H](Cc2ccc(Cl)cc2)NC(=O)CC2Cc3ccccc3N2)CC1 (stereo in doubt; 28a)
Ki: 0.003 µM

CCN(CC)CC(CC1CCCCC1)N1CCN(C(=O)[C@@H](Cc2ccc(Cl)cc2)NC(=O)CC2Cc3ccccc3N2)CC1 (some centres not stated)
Ki: 0.005 µM

CCN(CC)CC(C1CCCCC1)N1CCN(C(=O)[C@@H](Cc2ccc(Cl)cc2)NC(=O)[C@H]2Cc3ccccc3CN2)CC1 (some centres not stated)
Ki: 0.004 µM

O=C(CC1Cc2ccccc2N1)N[C@H](Cc1ccc(Cl)cc1)C(=O)N1CCN(C(CN2C(=O)CCC2=O)C2CCCCC2)CC1 (stereo in doubt; 36a)
Ki: 0.01 µM

CC(C)CC(CC(C)C)N1CCN(C(=O)[C@@H](Cc2ccc(Cl)cc2)NC(=O)CC2Cc3ccccc3N2)CC1 (some centres not stated)
Ki: 0.018 µM

CCN(CC)CC(C1CCCC1)N1CCN(C(=O)[C@@H](Cc2ccc(Cl)cc2)NC(=O)[C@H]2Cc3ccccc3CN2)CC1 (some centres not stated)
Ki: 0.004 µM

CCN(CC(C1CCCCC1)N1CCN(C(=O)[C@@H](Cc2ccc(Cl)cc2)NC(=O)CC2Cc3ccccc3N2)CC1)C(C)=O (stereo in doubt; 35b)
Ki: 0.003 µM

CCN(CC(C1CCCCC1)N1CCN(C(=O)[C@@H](Cc2ccc(Cl)cc2)NC(=O)CC2Cc3ccccc3N2)CC1)S(C)(=O)=O (stereo in doubt; 34a)
Ki: 0.006 µM

CCN(CC(C1CCCCC1)N1CCN(C(=O)[C@@H](Cc2ccc(Cl)cc2)NC(=O)CC2Cc3ccccc3N2)CC1)C(C)=O (stereo in doubt; 35)
Ki: 0.008 µM
